Experimental findings from the RNAGym collection of RNA variant scans (doi:10.1126/science.aae0568) are described below.

Variants at the floor of the assay were thinned out. Bounds are passed on as bounds.

B1: tRNA (parent)
chain: GUUCCGUUGGCGUAAUGGUAACGCGUCUCCCUCCUAAGGAGAAGACUGCGGGUUCGAGUCCCGUACGGAACG

The variants in this series derive from B1. Kind of series: yeast fitness relative to wild type (ratio to wild type); higher = fitter; tRNA-Arg(CCU), competitive growth, 37 C, YPD. A digest of the protocol: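 Variants of the tRNA-Arg(CCU) gene, chemically synthesised with a 3% per-site mutation rate at 69 sites, were placed at the native genomic locus in Saccharomyces cerevisiae. The pooled strains were competed in YPD at 37°C for 24 hours in six parallel replicates. Gene amplicons from the start population and from each end population were read by 100-nucleotide paired-end sequencing. Darwinian fitness relative to wild type came from changes in genotype frequencies; genotypes needed ≥ 100 starting reads, and estimates < 0.5 were set to 0.5.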
As for U3C U8G U32A C33G U53A A69C, the yeast fitness is at most 0.5.

Consider U3C U26G, for which the yeast fitness is 0.868.

U3C U26A: the yeast fitness turned out to be 0.856.

Consider U3C G23C C27G C61G, for which the yeast fitness came to 0.539.

As for U3C U13A C31U G41A C61G, the yeast fitness is at most 0.5.

Turning to U3C U19C, the yeast fitness was determined as 0.929.

Regarding U3C U19A, the yeast fitness turned out to be 1.03.

As for U3C G39A G67U, the yeast fitness was at most 0.5.

U3C G23A C30U C33A G41C A42U: the yeast fitness is at most 0.5.

Take U3C G50A G68C: the yeast fitness was determined as 0.609.

Turning to U3C G44C, the yeast fitness amounted to 0.908.

For U3C G44A, the yeast fitness came to 0.993.

As to U3C G48A U54A, the yeast fitness worked out at 0.534.

Turning to U3G A15G G23A U47C, the yeast fitness was at most 0.5.

For the variant U3C U26A C33U C49U, the yeast fitness is at most 0.5.

In the case of U3C U16A C34A U53C C60U, the yeast fitness is at most 0.5.

U3C U7C U35C: the yeast fitness came out at 0.505.

As to U3C U53C, the yeast fitness is 0.78.

U3C U47G U64A: the yeast fitness is at most 0.5.

Consider U3C U19A C46A, for which the yeast fitness was 0.716.

With U3C U26G G63A, the yeast fitness was at most 0.5.

On to U3G A14U, for which the yeast fitness was 0.629.

Turning to U3G A14C, the yeast fitness turned out to be 0.773.

Regarding U3C U8G, the yeast fitness is 0.581.

Turning to U3C U7A G44C C61U C62U G63C U64A C66U A69G, the yeast fitness was at most 0.5.

Turning to U3C U8C G9A A69U, the yeast fitness came out at 0.564.

For U3C G23C C62G, the yeast fitness is 0.535.

With U3C U16G A21C G25C A37C A40U, the yeast fitness is at most 0.5.

As to U3C U54A, the yeast fitness was determined as 0.676.

For the variant U3C U54G, the yeast fitness came to 0.536.

U3C U54C: the yeast fitness came to 0.873.

With U3C G25C C34U G56A, the yeast fitness is at most 0.5.

As to U3C U13C C31U, the yeast fitness amounted to 0.801.

Turning to U3G A15C C30G C33G A37C, the yeast fitness was 0.795.

With U3C G48C G67C, the yeast fitness was at most 0.5.

U3C U13A C31U G41A A70C: the yeast fitness is 0.639.

As to U3C G56C, the yeast fitness was 0.67.

On to U3C U16G U19A A43C C49U A57U, for which the yeast fitness was at most 0.5.

U3G A20C A65U: the yeast fitness came out at 0.589.

As to U3C U13C A21G A43U, the yeast fitness was 0.708.

Consider U3C U8C A14G U28G A36U C46U C61U, for which the yeast fitness is 0.549.

In the case of U3C U59G, the yeast fitness was determined as 0.71.

U3C U59A: the yeast fitness was found to be 0.846.

In the case of U3C U13A A20C C30G C31A G67C, the yeast fitness was at most 0.5.

Regarding U3C G39C G63A, the yeast fitness was 0.533.

Take U3C U8G U32A C33G C62U: the yeast fitness was at most 0.5.

With U3C U19A G68A, the yeast fitness is 0.698.

In the case of U3G A15G C24G G50A, the yeast fitness amounted to 0.539.

As to U3C U32A G41A C46U, the yeast fitness was at most 0.5.

Turning to U3C U8A A15C C31G C49U A57U, the yeast fitness came out at 0.609.

With U3C G23A C34U A40U A42U U64A, the yeast fitness is at most 0.5.

In the case of U3G A15G, the yeast fitness turned out to be 0.846.

Regarding U3G A15U, the yeast fitness was found to be 0.633.

Regarding U3G A15G C24G G50A C55U C61U A65U, the yeast fitness was at most 0.5.

For U3C U13G A70G, the yeast fitness was 0.698.

Take U3C U32C: the yeast fitness stood at 0.839.

On to U3C U7A A20G C31U A57C G67C, for which the yeast fitness is at most 0.5.

With U3C U16A C30U A40C, the yeast fitness was at most 0.5.

U3C U35G A57C A70C: the yeast fitness was at most 0.5.

As to U3G A15G C24G G44A G50A C55U, the yeast fitness is at most 0.5.

U3C G23C C27G G39A C66U: the yeast fitness is at most 0.5.

Take U3C U28G G39C: the yeast fitness is at most 0.5.

Regarding U3C U13G C24U, the yeast fitness amounted to 0.559.

Turning to U3G A14U A15U A20C C33G A40U C61G, the yeast fitness turned out to be 0.543.

Turning to U3G A14U G48C C49U C61A, the yeast fitness is at most 0.5.

As for U3C U8G U28G C31A C61U, the yeast fitness was at most 0.5.

Take U3C G25C A37U G44A: the yeast fitness was 0.705.

Consider U3C G25A G68C A69G, for which the yeast fitness is 1.08.

U3G A15G A21U C24U U35C G38A: the yeast fitness was at most 0.5.

Take U3C U19A A69U: the yeast fitness is 0.865.

U3C U19A C22U G23A: the yeast fitness was at most 0.5.

U3C U26C G44C U54A A69C: the yeast fitness was at most 0.5.

U3C G68A: the yeast fitness was 0.866.

With U3C G68C, the yeast fitness stood at 0.845.

For U3C U59C A69C, the yeast fitness was determined as 1.02.

In the case of U3C U13C C24U G52A, the yeast fitness stood at 0.576.

On to U3C U13A A20C C30G C31A, for which the yeast fitness is at most 0.5.

In the case of U3C U13C G51C, the yeast fitness is at most 0.5.

Turning to U3C U13A A14C A42G, the yeast fitness was at most 0.5.

As for U3C U8C A45U, the yeast fitness was determined as 0.721.

Consider U3C U32C A42U, for which the yeast fitness is 0.686.

As for U3C U13A A20C C30G C31A U54A C55U, the yeast fitness is 0.521.

With U3C U54C C61G, the yeast fitness came out at 0.577.

Regarding U3G A15U U35C, the yeast fitness is at most 0.5.

On to U3C U7A G9C G17C G48A A69U, for which the yeast fitness was at most 0.5.

As for U3C G38C A57U A70G, the yeast fitness came to 0.622.

For U3C G67C, the yeast fitness came out at 0.783.

Consider U3C G67U, for which the yeast fitness was 0.839.

U3G A14U C29U A37G G51A: the yeast fitness is at most 0.5.

Turning to U3C U13A A40C, the yeast fitness was at most 0.5.

For the variant U3C G39C A43G G44C A45U C49G G67C, the yeast fitness is at most 0.5.

Consider U3C U13A A45C G48A U64C, for which the yeast fitness stood at 0.57.

For U3G A15G A21G U26C C29G C30U C49U A57U, the yeast fitness is at most 0.5.

Consider U3C U8C C11A U32G C61A C62A, for which the yeast fitness is at most 0.5.

For U3C U16G U19A A43C A57U A69C, the yeast fitness was at most 0.5.

Regarding U3C U26C A42U, the yeast fitness was determined as 0.939.

For the variant U3C U28C C33U A45U, the yeast fitness was 0.528.

In the case of U3C U13C U28G U54A C62A, the yeast fitness is at most 0.5.

With U3C U8G U32A C33G C61U C62U, the yeast fitness turned out to be 0.561.

On to U3C U28A C34U G41C G51A U53A U59C A70U, for which the yeast fitness is at most 0.5.

Turning to U3G A15G A21U C24U G38A, the yeast fitness is 0.571.

Regarding U3G A20C G44C U47C C61U, the yeast fitness was at most 0.5.

For U3C U8C A57C, the yeast fitness was at most 0.5.

As for U3C G38C A65U C66U, the yeast fitness worked out at 0.555.

As to U3C U7C U19A G23A C29G A45U C60G C61U A69G, the yeast fitness is at most 0.5.

In the case of U3C G25A A42C, the yeast fitness was at most 0.5.

With U3C U13A A45C G48A, the yeast fitness was found to be 0.604.

In the case of U3C U13C, the yeast fitness came out at 0.841.

Regarding U3C U13A C31U G41A C66A, the yeast fitness is at most 0.5.

On to U3G A14C A42U G44C, for which the yeast fitness was 0.578.

For the variant U3C U19C C24A G58A, the yeast fitness was at most 0.5.

Consider U3C U8A A43G A57U G63A, for which the yeast fitness was at most 0.5.

On to U3C U32G A37G, for which the yeast fitness was at most 0.5.

Consider U3C G38A C61U, for which the yeast fitness amounted to 0.564.

Consider U3C U19A A43G, for which the yeast fitness was 0.677.

For the variant U3C G44C C60G, the yeast fitness came out at 0.562.

On to U3C U19A G58C C62G A70U, for which the yeast fitness was at most 0.5.

Regarding U3C U47C, the yeast fitness was determined as 0.866.

For the variant U3C U47A, the yeast fitness came out at 0.907.

On to U3C U47G, for which the yeast fitness was 0.7.

With U3C U7G A14C C31A G50A G52C A65C, the yeast fitness was at most 0.5.

As to U3G A14G G39C, the yeast fitness is at most 0.5.

As for U3C U28A C34U U47C C60U, the yeast fitness was at most 0.5.

As for U3C U19A G52A U59C C66A G67A, the yeast fitness was at most 0.5.

In the case of U3G A14C A20U, the yeast fitness was at most 0.5.

For the variant U3C G25C G41C C46U A65U, the yeast fitness was at most 0.5.

In the case of U3C U13C C24U G52A G56A, the yeast fitness was at most 0.5.

Regarding U3C U13C U16A C61A U64C, the yeast fitness was 0.582.

Turning to U3C U28A, the yeast fitness was 0.832.

As to U3C G50C, the yeast fitness was 0.714.

For the variant U3C U19C A20G, the yeast fitness is 0.663.

For the variant U3C U8C C11A C31A G68C, the yeast fitness is at most 0.5.

On to U3C U8C A14G U28G A36U C46U U47C C61U, for which the yeast fitness came out at 0.553.

Take U3C U16G: the yeast fitness turned out to be 0.823.

Consider U3C G50A C61U, for which the yeast fitness is 0.671.

Turning to U3G A14U C29U A37G, the yeast fitness is at most 0.5.

In the case of U3C G41C, the yeast fitness turned out to be 0.824.

On to U3C G41A, for which the yeast fitness amounted to 0.879.

As for U3C G63C U64C, the yeast fitness is 0.631.

For the variant U3C G25C C62U G68A, the yeast fitness stood at 0.796.

For the variant U3C G44C A70C, the yeast fitness was determined as 0.602.

With U3C U54A C62U, the yeast fitness was at most 0.5.

Turning to U3C U64C, the yeast fitness is 1.04.

As for U3C U64A, the yeast fitness worked out at 0.792.

For the variant U3C U8A U13C, the yeast fitness was at most 0.5.

As for U3C G44C U59A, the yeast fitness was at most 0.5.

Regarding U3C U47C C49U G51A, the yeast fitness is at most 0.5.

Take U3C U26G C33A C61U: the yeast fitness is at most 0.5.

As for U3C U32C G58C, the yeast fitness was 1.04.

As for U3C U13C C24U G52A G68A, the yeast fitness was at most 0.5.

For the variant U3C G25A, the yeast fitness worked out at 0.968.

For U3G A15G G23A, the yeast fitness was at most 0.5.

Regarding U3C G39C, the yeast fitness was 0.695.

As for U3G A20C A21G, the yeast fitness was determined as 0.798.

On to U3C G23A U35G A42G, for which the yeast fitness is at most 0.5.

As for U3C U16G C30U C33U U47C, the yeast fitness is at most 0.5.

Take U3C G51C C66U: the yeast fitness is at most 0.5.

As to U3C U16G U19A A43C A57U, the yeast fitness was at most 0.5.

For the variant U3C U26G G67C, the yeast fitness is at most 0.5.

For U3C G63A A70U, the yeast fitness stood at 0.655.

Consider U3C U13C U16A A42G C49G U54C G63C A70U, for which the yeast fitness stood at 0.532.

On to U3C U28A C55G, for which the yeast fitness is at most 0.5.

Turning to U3C U19A G50C C62G C66U, the yeast fitness turned out to be 0.575.

Regarding U3C U19C A40G C46A, the yeast fitness came out at 0.74.

Turning to U3C U13C U16A A45G C61A U64C, the yeast fitness was at most 0.5.

In the case of U3C U8C A69U, the yeast fitness is 0.81.

For the variant U3C U7A U28G A43U G56C A57U G67A, the yeast fitness is at most 0.5.
